Assay results taken from ChEMBL document CHEMBL1629465, “Efficient synthesis of novel 1,2,4-triazole fused acyclic and 21-28 membered macrocyclic and/or lariat macrocyclic oxaazathia crown compounds with potential antimicrobial activity” (2010).

How the values were obtained:
Assay type in all cases: functional
Details in all cases: read-out: DIZ
[1] = system: Syncephalastrum racemosum; assay: Antimicrobial activity against Syncephalastrum racemosum RCMB 016001 at 5 mg/ml by agar diffusion technique
Outline: (§1)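 Agar well diffusion. Test compounds and reference standard drugs were diluted to 5.0, 2.5 and 1.0 mg/mL and applied to 0.6 cm wells. Inhibition zone beyond the control was scored as 0 (no inhibition), + (0.1–0.5 cm), ++ (0.6–1.0 cm) or +++ (1.0–1.5 cm).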

[2] = system: Penicillium italicum; assay: Antimicrobial activity against Penicillium italicum RCMB 001018 at 1 mg/ml by agar diffusion technique; outline: as §1
[3] = system: Pseudomonas aeruginosa; assay: Antimicrobial activity against Pseudomonas aeruginosa RCMB 102002 at 5 mg/ml by agar diffusion technique; outline: as §1
[4] = system: Aspergillus fumigatus; assay: Antimicrobial activity against Aspergillus fumigatus RCMB 002008 at 5 mg/ml by agar diffusion technique; outline: as §1
[5] = system: Bacillus subtilis; assay: Antimicrobial activity against Bacillus subtilis RCMB 101001 at 1 mg/ml by agar diffusion technique; outline: as §1
[6] = system: Penicillium italicum; assay: Antimicrobial activity against Penicillium italicum RCMB 001018 at 2.5 mg/ml by agar diffusion technique; outline: as §1
[7] = system: Pseudomonas aeruginosa; assay: Antimicrobial activity against Pseudomonas aeruginosa RCMB 102002 at 2.5 mg/ml by agar diffusion technique; outline: as §1
[8] = system: Bacillus subtilis; assay: Antimicrobial activity against Bacillus subtilis RCMB 101001 at 2.5 mg/ml by agar diffusion technique; outline: as §1
[9] = system: Staphylococcus aureus; assay: Antimicrobial activity against Staphylococcus aureus RCMB 106001 at 1 mg/ml by agar diffusion technique; outline: as §1
[10] = system: Candida albicans; assay: Antimicrobial activity against Candida albicans RCMB 005003 at 1 mg/ml by agar diffusion technique; outline: as §1
[11] = system: Syncephalastrum racemosum; assay: Antimicrobial activity against Syncephalastrum racemosum RCMB 016001 at 2.5 mg/ml by agar diffusion technique; outline: as §1
[12] = system: Candida albicans; assay: Antimicrobial activity against Candida albicans RCMB 005003 at 2.5 mg/ml by agar diffusion technique; outline: as §1
[13] = system: Bacillus subtilis; assay: Antimicrobial activity against Bacillus subtilis RCMB 101001 at 5 mg/ml by agar diffusion technique; outline: as §1
[14] = system: Aspergillus fumigatus; assay: Antimicrobial activity against Aspergillus fumigatus RCMB 002008 at 2.5 mg/ml by agar diffusion technique; outline: as §1
[15] = system: Staphylococcus aureus; assay: Antimicrobial activity against Staphylococcus aureus RCMB 106001 at 2.5 mg/ml by agar diffusion technique; outline: as §1
[16] = system: Staphylococcus aureus; assay: Antimicrobial activity against Staphylococcus aureus RCMB 106001 at 5 mg/ml by agar diffusion technique; outline: as §1
[17] = system: Escherichia coli; assay: Antimicrobial activity against Escherichia coli RCMB 103001 at 1 mg/ml by agar diffusion technique; outline: as §1
[18] = system: Syncephalastrum racemosum; assay: Antimicrobial activity against Syncephalastrum racemosum RCMB 016001 at 1 mg/ml by agar diffusion technique; outline: as §1
[19] = system: Candida albicans; assay: Antimicrobial activity against Candida albicans RCMB 005003 at 5 mg/ml by agar diffusion technique; outline: as §1
[20] = system: Escherichia coli; assay: Antimicrobial activity against Escherichia coli RCMB 103001 at 2.5 mg/ml by agar diffusion technique; outline: as §1
[21] = system: Aspergillus fumigatus; assay: Antimicrobial activity against Aspergillus fumigatus RCMB 002008 at 1 mg/ml by agar diffusion technique; outline: as §1
[22] = system: Penicillium italicum; assay: Antimicrobial activity against Penicillium italicum RCMB 001018 at 5 mg/ml by agar diffusion technique; outline: as §1
[23] = system: Pseudomonas aeruginosa; assay: Antimicrobial activity against Pseudomonas aeruginosa RCMB 102002 at 1 mg/ml by agar diffusion technique; outline: as §1
[24] = system: Escherichia coli; assay: Antimicrobial activity against Escherichia coli RCMB 103001 at 5 mg/ml by agar diffusion technique; outline: as §1

SMILES | zone of inhibition at 5000 µg/mL [1] | zone of inhibition at 1000 µg/mL [2] | zone of inhibition at 5000 µg/mL [3] | zone of inhibition at 5000 µg/mL [4] | zone of inhibition at 1000 µg/mL [5] | zone of inhibition at 2500 µg/mL [6] | zone of inhibition at 2500 µg/mL [7] | zone of inhibition at 2500 µg/mL [8] | zone of inhibition at 1000 µg/mL [9] | zone of inhibition at 1000 µg/mL [10] | zone of inhibition at 2500 µg/mL [11] | zone of inhibition at 2500 µg/mL [12] | zone of inhibition at 5000 µg/mL [13] | zone of inhibition at 2500 µg/mL [14] | zone of inhibition at 2500 µg/mL [15] | zone of inhibition at 5000 µg/mL [16] | zone of inhibition at 1000 µg/mL [17] | zone of inhibition at 1000 µg/mL [18] | zone of inhibition at 5000 µg/mL [19] | zone of inhibition at 2500 µg/mL [20] | also measured
CN(C/C=C/C#CC(C)(C)C)Cc1cccc2ccccc12 [TERBINAFINE] | 10 mm | 6 mm | 10 mm | 10 mm | 6 mm | 10 mm | 10 mm | 10 mm | 6 mm | 6 mm | 10 mm | 6 mm | 10 mm | 10 mm | 6 mm | 6 mm | 6 mm | 10 mm | 6 mm | 6 mm | zone of inhibition at 1000 µg/mL [21]: 6 mm; zone of inhibition at 5000 µg/mL [22]: 10 mm; zone of inhibition at 1000 µg/mL [23]: 6 mm; zone of inhibition at 5000 µg/mL [24]: 6 mm
Nn1c(SCCCSc2nnc(-c3cccnc3)n2N)nnc1-c1cccnc1 | 1 mm | 0 mm | 0 mm | 1 mm | 0 mm | 0 mm | 0 mm | 0 mm | 0 mm | 0 mm | 0 mm | 0 mm | 0 mm | 1 mm | 0 mm | 0 mm | 0 mm | 0 mm | 1 mm | 0 mm | zone of inhibition at 1000 µg/mL [21]: 0 mm; zone of inhibition at 5000 µg/mL [22]: 0 mm; zone of inhibition at 1000 µg/mL [23]: 0 mm; zone of inhibition at 5000 µg/mL [24]: 0 mm
S=c1[nH]nc(-c2cccnc2)n1/N=C\c1ccccc1OCCOCCOCCOc1ccccc1/C=N\n1c(-c2cccnc2)n[nH]c1=S | 0 mm | 1 mm | 0 mm | 0 mm | 0 mm | 1 mm | 0 mm | 0 mm | 0 mm | 0 mm | 0 mm | 0 mm | 0 mm | 0 mm | 0 mm | 1 mm | 0 mm | 0 mm | 1 mm | 0 mm | zone of inhibition at 1000 µg/mL [21]: 0 mm; zone of inhibition at 5000 µg/mL [22]: 6 mm; zone of inhibition at 1000 µg/mL [23]: 0 mm; zone of inhibition at 5000 µg/mL [24]: 0 mm
S=c1[nH]nc(-c2cccnc2)n1/N=C\c1ccccc1OCCOCCOc1ccccc1/C=N\n1c(-c2cccnc2)n[nH]c1=S | 1 mm | 1 mm | 0 mm | 1 mm | 1 mm | 1 mm | 0 mm | 1 mm | 0 mm | 0 mm | 0 mm | 0 mm | 1 mm | 1 mm | 0 mm | 0 mm | 0 mm | 0 mm | 0 mm | 0 mm | zone of inhibition at 1000 µg/mL [21]: 0 mm; zone of inhibition at 5000 µg/mL [22]: 1 mm; zone of inhibition at 1000 µg/mL [23]: 0 mm; zone of inhibition at 5000 µg/mL [24]: 0 mm
S=c1[nH]nc(-c2cccnc2)n1/N=C\c1ccccc1OCCCOc1ccccc1/C=N\n1c(-c2cccnc2)n[nH]c1=S | 1 mm | 0 mm | 0 mm | 0 mm | 1 mm | 0 mm | 0 mm | 1 mm | 0 mm | 0 mm | 1 mm | 0 mm | 1 mm | 0 mm | 1 mm | 1 mm | 0 mm | 0 mm | 0 mm | 0 mm | zone of inhibition at 1000 µg/mL [21]: 0 mm; zone of inhibition at 5000 µg/mL [22]: 0 mm; zone of inhibition at 1000 µg/mL [23]: 0 mm; zone of inhibition at 5000 µg/mL [24]: 0 mm
Oc1ccccc1/C=N\n1c(SCCSc2nnc(-c3cccnc3)n2/N=C\c2ccccc2O)nnc1-c1cccnc1 | 1 mm | 0 mm | 0 mm | 0 mm | 0 mm | 0 mm | 0 mm | 0 mm | 0 mm | 0 mm | 1 mm | 0 mm | 1 mm | 0 mm | 0 mm | 0 mm | 0 mm | 0 mm | 0 mm | 0 mm | zone of inhibition at 1000 µg/mL [21]: 0 mm; zone of inhibition at 5000 µg/mL [22]: 1 mm; zone of inhibition at 1000 µg/mL [23]: 0 mm; zone of inhibition at 5000 µg/mL [24]: 0 mm
S=c1[nH]nc(-c2cccnc2)n1/N=C\c1ccccc1OCCCCOc1ccccc1/C=N\n1c(-c2cccnc2)n[nH]c1=S | 1 mm | 1 mm | 1 mm | 0 mm | 0 mm | 1 mm | 1 mm | 0 mm | 0 mm | 0 mm | 1 mm | 0 mm | 0 mm | 0 mm | 0 mm | 1 mm | 0 mm | 0 mm | 1 mm | 0 mm | zone of inhibition at 1000 µg/mL [21]: 0 mm; zone of inhibition at 5000 µg/mL [22]: 1 mm; zone of inhibition at 1000 µg/mL [23]: 0 mm; zone of inhibition at 5000 µg/mL [24]: 0 mm
OC1COc2ccccc2/C=N\n2c(nnc2-c2cccnc2)SCCCCSc2nnc(-c3cccnc3)n2/N=C\c2ccccc2OC1 | 0 mm | 0 mm | 0 mm | 0 mm | 1 mm | 0 mm | 0 mm | 1 mm | 0 mm | 0 mm | 0 mm | 0 mm | 1 mm | 0 mm | 0 mm | 1 mm | 0 mm | 0 mm | 0 mm | 0 mm | zone of inhibition at 1000 µg/mL [21]: 0 mm; zone of inhibition at 5000 µg/mL [22]: 0 mm; zone of inhibition at 1000 µg/mL [23]: 0 mm; zone of inhibition at 5000 µg/mL [24]: 0 mm
